Assay outcomes from PubChem BioAssay.
Shown are actives, neighbours in structure and some others; about 3.5% of the full set was active somewhere.
rRNA inh HTS – reduced GFP signal of wild-type E. coli, primary screen, bacterial rRNA inhibitor project, GFP/RFP fluorescence, OD600, single point. E. coli WT GFP vs humanized-ribosome RFP mutants, 24 h; hits give low values; DMSO median 0, no signal -100. GFP signal change (wild-type ribosome), % (no concentration beside the values). 350,000 compounds, 1.6% hits;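 active = significant combined selectivity score with lowered wild-type GFP, culture density cut under 30%, mutant RFP and density less affected; inactive = any of these conditions unmet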
ERAP1 HTS inh – human ERAP1 aminopeptidase inhibitors, primary screen, biochemical, single point, plate reader. Endoplasmic reticulum aminopeptidase 1 (Homo sapiens), Q9NZ08. recombinant ERAP1, Leu-AMC fluorescence, 60 min. 340,000 compounds, 0.15% hits. inhibition, % at 10.7 µM;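 active = mean replicate inhibition of at least 30%, or all replicates individually reaching that 30% level; inactive = mean below 30% and not every replicate reaching it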
PGC1a acetyl inh – inhibitors of PGC1a acetylation signal, primary screen, cell-based, U2OS, AlphaScreen, inhibitor mode; AlphaScreen anti-acetyl-lysine; with virally co-expressed GCN5 acetyltransferase; inhibition, % at 15.6 µM; 350,000 compounds, 0.17% hits; AID 651687, 2012;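 active = every replicate shows inhibition of at least 40%; inconclusive = mean inhibition at least 40% but some replicate below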
FGF22 binding – binders of human FGF22 protein, primary screen, FGF22 synaptogenesis inhibitor project, biophysical, thermal shift, single point | 340,000 compounds, 1.5% hits | recombinant FGF22 thermal shift, SYPRO orange fluorescence; percent of sucrose octasulfate shift, DMSO zero | activity (Tm shift, normalised), % at 9.99 µM | AID 651658, 2012;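 active = mean Tm shift, scaled 0 neutral to 100 positive control, at about 1.3% or above, every replicate too, limit read from the data; inconclusive = no clear call, values can overlap the other calls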
Target sequence (Q9HCT0 whole entry, looked up): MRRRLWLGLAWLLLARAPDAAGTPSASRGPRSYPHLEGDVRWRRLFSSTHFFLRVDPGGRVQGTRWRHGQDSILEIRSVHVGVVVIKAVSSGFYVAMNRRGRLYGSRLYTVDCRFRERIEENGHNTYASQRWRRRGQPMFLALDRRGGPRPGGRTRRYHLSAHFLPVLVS
Env fusion inh – inhibitors of HIV-1 Env-driven cell-cell fusion, primary screen, HeLa-JRFL effector, CEM21 target cells, luciferase. inhibition, % at 12.3 µM. 360,000 compounds, 1.1% hits. AID 651610, 2012;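 active = mean replicate inhibition score of at least 50 and every replicate individually at or above 50; inconclusive = only one of the two criteria met; inactive = mean below 50 and not all replicates reaching 50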
Cneo AK release – Cryptococcus neoformans cell lysis inducers, primary screen, AK release luminescence, single concentration | C. neoformans lysis, adenylate kinase release luminescence, 4 h; normalised: neutral wells 0, clomiphene wells 100 | lysis activity, % at 15 µM | 360,000 compounds, 0.2% hits | AID 651654, 2012;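 active = mean lysis activity across replicates of at least 80%, whatever share of replicates individually reach that level; inactive = mean lysis activity below 80%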
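Test system: log-phase Cryptococcus neoformans yeast cells; Quantity: yeast cell density of 5 × 10^6 cells/mL; Buffer or medium: YPD; Doses: single compound concentration per well; Timing: 4 h at 37 °C static, read 1 h later; Measured by: AK luminescence; Read-out basis: lysis from increased AK signal; Control set: Clomiphene as positive control.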
Each line names hits and unclear results; the compound was inactive in the other large screens; [ ] = remark or other dose.

CCCn1c(=O)c(C(=O)N/N=C/c2ccccc2F)c(O)c2ccccc21	none (no result: PGC1a acetyl inh, Cneo AK release)
O=C1CSCC(=O)N1c1ncc(C(F)(F)F)cc1Cl	none (no result: Cneo AK release)
Cc1ccnc(NC(=O)CNC(=O)c2ccccc2Br)c1	none (no result: PGC1a acetyl inh)
COc1ccc(-c2ccc([C@@H]3[C@H]4CN(C(=O)c5ccc6c(c5)OCO6)CCCCN4[C@H]3CO)cc2)cc1	none (no result: Env fusion inh)
COc1ccc(NC(=O)C2Cc3c(-c4ccccc4Oc4ccccc4)ccnc3O2)cc1OC (stereo not given)	Env fusion inh 67
Cc1ccc(NC(=O)C(=O)NCCOc2ccccc2Cl)cc1	none
Cc1ccc(NS(=O)(=O)c2ccc(NC(=O)c3ccccc3C(=O)O)cc2)c(C)c1	Env fusion inh inconclusive (no result: ERAP1 HTS inh, PGC1a acetyl inh, Cneo AK release)
CCC(=O)Nc1cccc(C2=NOC3(C2)C[C@@H](C(N)=O)N(C(=O)c2ccc(OC)cc2)C3)c1 (stereo not given in full)	Env fusion inh inconclusive
Cc1cccc(C)c1Nc1c(-c2ccc(N3CCOCC3)cc2)nc2ncccn12	rRNA inh HTS -24.6
CCCCC1=CC2=CC(=O)C(C)(OC(=O)CC)C(=O)C2=CN1Cc1ccccc1 (stereo not given)	none
COc1ccc(NC(=O)Nc2nnc(Cc3ccc(OC)c(OC)c3)s2)cc1	none
COc1ccc(CCn2c(O)cc3nn(-c4nc5ccccc5s4)c(=O)c-3c2C)cc1	rRNA inh HTS -17.5 (no result: Cneo AK release)
N#C/C(=C\c1ccc(OCc2ccc(Cl)cc2)cc1)C(=O)Nc1cccc(C(=O)O)c1	rRNA inh HTS -26.5
CC(C)NC(=S)NNC(=O)C12CC3CC(CC(C3)C1)C2	none (no result: rRNA inh HTS, ERAP1 HTS inh, FGF22 binding)
C=CCn1c(SCC(=O)Nc2nc3ccccc3s2)nc(O)c(CC)c1=O	rRNA inh HTS -27
O=C(OCc1ccccc1Cl)C1CC(=O)N(Cc2ccco2)C1 (stereo not given)	none (no result: FGF22 binding)
Cc1noc(C)c1S(=O)(=O)N(C)C[C@H]1Oc2ccc(NC(=O)Cc3cn(C)c4ccccc34)cc2CC(=O)N([C@@H](C)CO)C[C@H]1C	none
Cc1cc(C)nc(N/N=C/C2=C(N3CCOCC3)C(=C\c3ccc(Cl)cc3)/CC2)n1	none (no result: rRNA inh HTS, ERAP1 HTS inh, PGC1a acetyl inh, FGF22 binding, Cneo AK release)
COc1ccc(-c2cc3nc(NCc4ccc(N(C)C)cc4)n(C)c(=O)c3s2)cc1OC	none
O=C(O)c1csc(N/N=C/c2ccc(Br)cc2)n1	rRNA inh HTS -28.4 (no result: Cneo AK release)
O=C(NN=Cc1ccc2c(c1)OCO2)NN=Cc1ccc2c(c1)OCO2	rRNA inh HTS -21.4
CN(C)S(=O)(=O)c1ccc2nnn(O)c2c1	FGF22 binding 43 (no result: rRNA inh HTS)
CC[n+]1c(/C=C2\Sc3ccccc3N2C)ccc2cccc(C)c21	Env fusion inh 77 (no result: ERAP1 HTS inh, PGC1a acetyl inh)
C=CCOc1cccc(/C=N/NC(=O)CN2CCCCC2)c1	none
COC(=O)C(NC(=O)c1ccc(F)cc1)(Nc1ncc(S(=O)(=O)c2ccc([N+](=O)[O-])cc2)s1)C(F)(F)F (stereo not given)	Env fusion inh 127 (no result: rRNA inh HTS, ERAP1 HTS inh, FGF22 binding)
CCN1CCN(C(=S)NC(=O)c2cccs2)CC1	none
CCOc1ccc(NC(=S)NN2C(C)CCCC2C)cc1 (stereo not given)	none (no result: rRNA inh HTS, ERAP1 HTS inh, FGF22 binding)
CN(CCCC(=O)Nc1ccncc1)S(=O)(=O)c1ccc(Cl)cc1	Env fusion inh 66.1 (no result: rRNA inh HTS, ERAP1 HTS inh, FGF22 binding)
CC(C)Oc1cccc(C(=O)NC(=S)Nc2ccc(N3CCN(C)CC3)cc2)c1	rRNA inh HTS -18
COc1ccc(C(=O)NCCc2ccc(Cl)cc2)cc1S(=O)(=O)N1CCCCC1C (stereo not given)	Env fusion inh 89 (no result: rRNA inh HTS)
CC1(C)CC(=O)C(CC(=O)Nc2cc(C(F)(F)F)ccc2Cl)C(=O)C1	FGF22 binding 44 (no result: PGC1a acetyl inh, Cneo AK release)
CN(CC(=O)Nc1ccccc1Cl)C(=O)COC(=O)c1ccc(Cl)nc1	none
COc1cccc(S(=O)(=O)N(C)C[C@H]2OCc3ccccc3-c3c(n(C)c4ccccc34)C(=O)N([C@H](C)CO)C[C@@H]2C)c1	none
COc1ccc(CNC(=O)COc2cc3c(c4oc(=O)cc(C)c24)CCC(C)(C)O3)cc1	none (no result: rRNA inh HTS, Env fusion inh)
CS(=O)(=O)N1CCc2cc(S(=O)(=O)N3CCCCC3)ccc21	FGF22 binding 42.9 (no result: Cneo AK release)
CO[C@H](C(=O)N(C)C[C@H]1OCc2ccccc2-c2c(n(C)c3ccccc23)C(=O)N([C@H](C)CO)C[C@H]1C)c1ccccc1	none
C[C@H]1CN([C@@H](C)CO)C(=O)c2ccccc2-c2ccccc2CO[C@@H]1CN(C)C(=O)CCC(F)(F)F	Env fusion inh 57[16.7 µM] (no result: ERAP1 HTS inh, FGF22 binding, Cneo AK release)
Cc1cccc(C(=O)c2cnc3ccccc3c2-c2ccccc2)c1	Env fusion inh 73 (no result: rRNA inh HTS, ERAP1 HTS inh, FGF22 binding)
COc1ccc(OC)c(C(=O)Nc2ccc3[nH]ccc3c2)c1	rRNA inh HTS -23 (no result: Cneo AK release)
CN(C)CCCNc1nc2cc(-c3ccsc3)sc2c(=O)n1C	none
O=C(CCC(=O)N1CCN(c2ccccc2F)CC1)N1CCN(c2ccccc2)CC1	none
COc1ccc(S(=O)(=O)N2CCOC2CNC(=O)C(=O)NCCc2c[nH]c3ccccc23)cc1C (stereo not given)	rRNA inh HTS -15
O=C(N/N=C/c1ccco1)c1cc(-c2ccc(Cl)cc2)n[nH]1	rRNA inh HTS -19.2 (no result: PGC1a acetyl inh, Cneo AK release)
Nn1c(SCCOc2ccc(Cl)cc2)nnc1-c1cccnc1	ERAP1 HTS inh 47 (no result: rRNA inh HTS, Cneo AK release)
CC1CC(C)CN(C(=O)/C=C/c2ccc([N+](=O)[O-])s2)C1 (stereo not given)	rRNA inh HTS -29 (no result: PGC1a acetyl inh)
COCc1[nH][nH]c(=O)c1/C=N/N1CCOCC1	FGF22 binding 44 (no result: PGC1a acetyl inh, Cneo AK release)
COC(=O)C(NC(=O)c1ccccc1)(Nc1nc(C)cs1)C(F)(F)F (stereo not given)	rRNA inh HTS -41.6 (no result: Env fusion inh)
CC(C)COC(=O)N(C)C[C@H]1OCc2ccccc2-c2c(n(C)c3ccccc23)C(=O)N([C@H](C)CO)C[C@@H]1C	Env fusion inh 62[16.7 µM]
OCc1nc2nc(Cl)c(Cl)nc2[nH]1	none
O=C(Nc1ccc(S(=O)(=O)N2CCCC2)cc1)N1c2ccccc2Sc2ccccc21	FGF22 binding 2.3 (no result: Env fusion inh)
NCC1C2CCC(O2)C1CO (stereo not given)	FGF22 binding 44.6 (no result: PGC1a acetyl inh, Cneo AK release)
CC1CCN(CC(=O)Nc2cc(C(F)(F)F)ccc2Cl)CC1	none (no result: Env fusion inh)
